Test results from ChEMBL document CHEMBL1155796, “Lupane-type triterpenoids from Microtropis fokienensis and Perrottetia arisanensis and the apoptotic effect of 28-hydroxy-3-oxo-lup-20(29)-en-30-al” (J Nat Prod, 2008).
≈ marks a conversion by molar mass, not a printed value. Calls of active or inactive are those of the source. No cut-off for these calls is given here.

What was measured:
HL-60 [1] = assay: Cytotoxicity against human HL60 cells by MTT assay; assay type: functional, cell-based
How it was run: (§1)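 Freshly trypsinized cells were seeded at 5000-10 000 per well, and compounds were added from DMSO stocks and left for 3 days. Attached cells were then given MTT ([…], 1 h) and dissolved in DMSO, with absorbance read at 550 nm.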

HepG2 = assay: Cytotoxicity against human HepG2 cells by MTT assay; assay type: functional, cell-based; how it was run: as §1
[2] = Cytotoxicity against human Hep3B cells by MTT assay; assay type: functional, cell-based, Hep 3B2; how it was run: as §1
MDA-MB-231 = assay: Cytotoxicity against human MDA-MB-231 cells by MTT assay; assay type: functional, cell-based; how it was run: as §1
MCF7 = assay: Cytotoxicity against human MCF7 cells by MTT assay; assay type: functional, cell-based; how it was run: as §1
A549 = assay: Cytotoxicity against human A549 cells by MTT assay; assay type: functional, cell-based; how it was run: as §1
Ca9-22 = assay: Cytotoxicity against human sCa9-22 cells by MTT assay; assay type: functional, cell-based; how it was run: as §1
B16 = assay: Cytotoxicity against mouse B16 cells; assay type: functional, cell-based
HL-60 [3] = assay: Cell cycle arrest in human HL60 cells assessed as accumulation at G0/G1 cells at 0.625 ug/ml after 24 hrs by flow cytometry; assay type: functional
How it was run: (§2)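 Treated and control HL60 cells harvested, washed in cold PBS, fixed in 70% ethanol and held at 4 °C. […] DNA content read by flow cytometry. Fractions in sub-G1, G0/G1, S and G2/M assigned by cell-cycle modelling software.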

HL-60 [4] = assay: Cell cycle arrest in human HL60 cells assessed as accumulation at S cells at 0.625 ug/ml after 24 hrs by flow cytometry; assay type: functional; how it was run: as §2
HL-60 [5] = assay: Cell cycle arrest in human HL60 cells assessed as accumulation at G2 cells at 0.625 ug/ml after 24 hrs by flow cytometry; assay type: functional; how it was run: as §2
HL-60 [6] = assay: Induction of apoptosis in human HL60 cells assessed as PARP cleavage by Western blotting; assay type: functional, cell-based
How it was run: (§3)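 Lysate cleared at 20000g, 30 min, 4 °C and protein measured by BCA. 50 µg resolved on 12% SDS-PAGE, blotted to PVDF and probed for PARP, Bax and Bcl-2, with β-tubulin as loading control.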

HL-60 [7] = assay: Induction of apoptosis in human HL60 cells assessed as increase in Bax protein level by Western blotting; assay type: functional, cell-based; how it was run: as §3
HL-60 [8] = assay: Induction of apoptosis in human HL60 cells assessed as effect on Bcl2 protein level by Western blotting; assay type: functional, cell-based; how it was run: as §3
HL-60 [9] = assay: Cell cycle arrest in human HL60 cells assessed as accumulation at subG1 cells at 1.250 ug/ml after 24 hrs; assay type: functional; how it was run: as §2
HL-60 [10] = assay: Cell cycle arrest in human HL60 cells assessed as accumulation at G0/G1 cells at 1.250 ug/ml after 24 hrs; assay type: functional; how it was run: as §2
HL-60 [11] = assay: Cell cycle arrest in human HL60 cells assessed as accumulation at S cells at 1.250 ug/ml after 24 hrs; assay type: functional; how it was run: as §2
HL-60 [12] = assay: Cell cycle arrest in human HL60 cells assessed as accumulation at G2 cells at 1.250 ug/ml after 24 hrs; assay type: functional; how it was run: as §2
HL-60 [13] = assay: Cell cycle arrest in human HL60 cells assessed as accumulation at subG1 cells at 2.5 ug/ml after 24 hrs; assay type: functional; how it was run: as §2
HL-60 [14] = assay: Cell cycle arrest in human HL60 cells assessed as accumulation at G0/G1 cells at 2.5 ug/ml after 24 hrs; assay type: functional; how it was run: as §2
HL-60 [15] = assay: Cell cycle arrest in human HL60 cells assessed as accumulation at S cells at 2.5 ug/ml after 24 hrs; assay type: functional; how it was run: as §2
HL-60 [16] = assay: Cell cycle arrest in human HL60 cells assessed as accumulation at G2 cells at 2.5 ug/ml after 24 hrs; assay type: functional; how it was run: as §2
HL-60 [17] = assay: Cell cycle arrest in human HL60 cells assessed as accumulation at subG1 cells at 5 ug/ml after 24 hrs; assay type: functional; how it was run: as §2
HL-60 [18] = assay: Cell cycle arrest in human HL60 cells assessed as accumulation at G0/G1 cells at 5 ug/ml after 24 hrs; assay type: functional; how it was run: as §2
HL-60 [19] = assay: Cell cycle arrest in human HL60 cells assessed as accumulation at S cells at 5 ug/ml after 24 hrs; assay type: functional; how it was run: as §2
HL-60 [20] = assay: Cell cycle arrest in human HL60 cells assessed as accumulation at G2 cells at 5 ug/ml after 24 hrs; assay type: functional; how it was run: as §2
HL-60 [21] = assay: Cell cycle arrest in human HL60 cells assessed as accumulation at subG1 cells at 0.625 ug/ml after 24 hrs by flow cytometry; assay type: functional; how it was run: as §2

Row | SMILES | IC50 (HL-60 [1]) [µg/mL] | IC50 (HepG2) [µg/mL] | IC50 [2] [µg/mL] | IC50 (MDA-MB-231) [µg/mL] | IC50 (MCF7) [µg/mL] | IC50 (A549) [µg/mL] | IC50 (Ca9-22) [µg/mL] | IC50 (B16) [µg/mL] | also measured
1 | C=C(C)[C@@H]1CC[C@]2(CO)CC[C@]3(C)[C@H](CC[C@@H]4[C@@]5(C)CC[C@@H](O)C(C)(C)[C@@H]5CC[C@]43C)[C@@H]12 [3-EPI-BETULIN] | 1.7 (≈ 3.84 µM) | 6.7 (≈ 15.1 µM) | 9.3 (≈ 21 µM) | > 20 | 16 (≈ 36.1 µM) | 15.7 (≈ 35.5 µM) | > 20 | – | –
2 | C=C(CO)[C@@H]1CC[C@]2(C)CC[C@]3(C)[C@H](CC[C@@H]4[C@@]5(C)CCC(=O)C(C)(C)[C@@H]5CC[C@]43C)[C@@H]12 | – | – | – | – | – | – | – | 9.2 (≈ 20.9 µM) | –
3 | C=C(C=O)[C@@H]1CC[C@]2(CO)CC[C@]3(C)[C@H](CC[C@@H]4[C@@]5(C)CCC(=O)C(C)(C)[C@@H]5CC[C@]43C)[C@@H]12 | 1.6 (≈ 3.52 µM) | 12.6 (≈ 27.7 µM) | 4.7 (≈ 10.3 µM) | 7.9 (≈ 17.4 µM) | 2.9 (≈ 6.38 µM) | 16.4 (≈ 36.1 µM) | 1.4 (≈ 3.08 µM) | – | Activity (HL-60 [3]): 54.2%; Activity (HL-60 [4]): 30.3%; Activity (HL-60 [5]): 13.9%; Activity (HL-60 [6]): Active; Activity (HL-60 [7]): Active; Activity (HL-60 [8]): inactive; Activity (HL-60 [9]): 2.8%; Activity (HL-60 [10]): 55.5%; Activity (HL-60 [11]): 30.5%; Activity (HL-60 [12]): 11.2%; Activity (HL-60 [13]): 10.2%; Activity (HL-60 [14]): 56%; Activity (HL-60 [15]): 22.3%; Activity (HL-60 [16]): 11.5%; Activity (HL-60 [17]): 57.8%; Activity (HL-60 [18]): 14.6%; Activity (HL-60 [19]): 19.8%; Activity (HL-60 [20]): 7.8%; Activity (HL-60 [21]): 1.6%
4 | COc1cccc2c1C(=O)c1c(O)c3c(c(O)c1C2=O)C[C@@](O)(C(=O)CO)C[C@@H]3O[C@H]1C[C@H](N)[C@H](O)[C@H](C)O1 [DOXORUBICIN] | 0.003 (≈ 0.00552 µM) | 0.17 (≈ 0.313 µM) | 0.27 (≈ 0.497 µM) | 0.15 (≈ 0.276 µM) | 0.32 (≈ 0.589 µM) | – | 0.09 (≈ 0.166 µM) | – | –
5 | C=C(C)[C@@H]1CC[C@]2(C(=O)O)CC[C@]3(C)[C@H](CC[C@@H]4[C@@]5(C)CC[C@H](O)C(C)(C)[C@@H]5CC[C@]43C)[C@@H]12 [BETULINIC ACID] | 2 (≈ 4.38 µM) | 3.1 (≈ 6.79 µM) | 1.7 (≈ 3.72 µM) | 3.5 (≈ 7.66 µM) | 4 (≈ 8.76 µM) | 2.8 (≈ 6.13 µM) | > 20 | 5 (≈ 10.9 µM) | –
6 | C=C(C)[C@@H]1CC[C@]2(C(=O)O)CC[C@]3(C)[C@H](CC[C@@H]4[C@@]5(C)CC[C@@H](O)C(C)(C)[C@@H]5CC[C@]43C)[C@@H]12 [EPIBETULINIC ACID] | 2.3 (≈ 5.04 µM) | 9.3 (≈ 20.4 µM) | 8.1 (≈ 17.7 µM) | 9.2 (≈ 20.1 µM) | 9.7 (≈ 21.2 µM) | 9.7 (≈ 21.2 µM) | – | – | –
